Results published in ChEMBL document CHEMBL1140808, “Antiproliferative effects of dibenzocyclooctadiene lignans isolated from Schisandra chinensis in human cancer cells” (Bioorg Med Chem Lett, 2008).
Active and inactive are the calls of the source. The calls are words filed in the database; no cut-off is given here.

Columns and labels:
T47D = test: Antiproliferative activity against human T47D cells after 72 hrs by SRB assay; type: functional, cell-based
A549 [1] = test: Antiproliferative activity against human A549 cells after 72 hrs by SRB assay; type: functional, cell-based
SNU-638 = test: Antiproliferative activity against human SNU638 cells after 72 hrs by SRB assay; type: functional, cell-based
HCT-15 = test: Antiproliferative activity against human HCT15 cells after 72 hrs by SRB assay; type: functional, cell-based
K562 = test: Antiproliferative activity against human K562 cells after 72 hrs by MTT assay; type: functional, cell-based
SK-HEP1 = test: Antiproliferative activity against human SK-HEP1 cells after 72 hrs by SRB assay; type: functional, cell-based; settings: SK-HEP1, 72 h
MDA-MB-231 = test: Antiproliferative activity against human MDA-MB-231 cells after 72 hrs by SRB assay; type: functional, cell-based; settings: MDA-MB-231, 72 h
A549 [2] = test: Cell cycle arrest in human A549 cells assessed as accumulation at subG1 phase at 60 uM after 24 hrs; type: functional
In short: (§1)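 A549 human lung cancer cells exposed 24 h to the lignan over 3.75–60 µM. Cell cycle distribution measured by flow cytometry. The percentage of cells in each phase (G0/G1, S, G2/M, sub-G1) was derived by cell cycle modelling of the DNA histograms.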

A549 [3] = test: Effect on cdk4 expression in human A549 cells after 24 hrs; type: functional, cell-based
In short: (§2)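 Protein levels measured by Western blot in A549 human lung cancer cells after 24 h exposure to a range of lignan concentrations.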

A549 [4] = test: Inhibition of human retinoblastoma protein phosphorylation in A549 cells after 24 hrs; type: cell-based; in short: as §2
A549 [5] = test: Cell cycle arrest in human A549 cells assessed as accumulation at S phase at 60 uM after 24 hrs; type: functional; in short: as §1
A549 [6] = test: Cell cycle arrest in human A549 cells assessed as accumulation at S phase at 40 uM after 24 hrs; type: functional; in short: as §1
A549 [7] = test: Effect on p27 expression in human A549 cells after 24 hrs; type: functional, cell-based; in short: as §2
A549 [8] = test: Cell cycle arrest in human A549 cells assessed as accumulation at G0/G1 phase at 10 uM after 24 hrs; type: functional; in short: as §1
A549 [9] = test: Cell cycle arrest in human A549 cells assessed as accumulation at G2/M phase at 20 uM after 24 hrs; type: functional; in short: as §1
A549 [10] = test: Cell cycle arrest in human A549 cells assessed as accumulation at subG1 phase at 40 uM after 24 hrs; type: functional; in short: as §1
A549 [11] = test: Cell cycle arrest in human A549 cells assessed as accumulation at G2/M phase at 5 uM after 24 hrs; type: functional; in short: as §1
A549 [12] = test: Cell cycle arrest in human A549 cells assessed as accumulation at S phase at 20 uM after 24 hrs; type: functional; in short: as §1
A549 [13] = test: Cell cycle arrest in human A549 cells assessed as accumulation at G2/M phase at 60 uM after 24 hrs; type: functional; in short: as §1
A549 [14] = test: Cell cycle arrest in human A549 cells assessed as accumulation at G0/G1 phase at 40 uM after 24 hrs; type: functional; in short: as §1
A549 [15] = test: Effect on cyclin D1 expression in human A549 cells after 24 hrs; type: functional, cell-based; in short: as §2
A549 [16] = test: Cell cycle arrest in human A549 cells assessed as accumulation at S phase at 5 uM after 24 hrs; type: functional; in short: as §1
A549 [17] = test: Effect on cyclin A expression in human A549 cells at 60 uM after 24 hrs; type: functional, cell-based; in short: as §2
A549 [18] = test: Cell cycle arrest in human A549 cells assessed as accumulation at G2/M phase at 40 uM after 24 hrs; type: functional; in short: as §1
A549 [19] = test: Effect on cdk2 expression in human A549 cells after 24 hrs; type: functional, cell-based; in short: as §2
A549 [20] = test: Cell cycle arrest in human A549 cells assessed as accumulation at subG1 phase at 10 uM after 24 hrs; type: functional; in short: as §1
A549 [21] = test: Cell cycle arrest in human A549 cells assessed as accumulation at G2/M phase at 10 uM after 24 hrs; type: functional; in short: as §1
A549 [22] = test: Cell cycle arrest in human A549 cells assessed as accumulation at subG1 phase at 5 uM after 24 hrs; type: functional; in short: as §1
A549 [23] = test: Cell cycle arrest in human A549 cells assessed as accumulation at S phase at 10 uM after 24 hrs; type: functional; in short: as §1
A549 [24] = test: Cell cycle arrest in human A549 cells assessed as accumulation at G0/G1 phase at 20 uM after 24 hrs; type: functional; in short: as §1
A549 [25] = test: Cell cycle arrest in human A549 cells assessed as accumulation at G0/G1 phase at 5 uM after 24 hrs; type: functional; in short: as §1
A549 [26] = test: Cell cycle arrest in human A549 cells assessed as accumulation at G0/G1 phase at 60 uM after 24 hrs; type: functional; in short: as §1
A549 [27] = test: Cell cycle arrest in human A549 cells assessed as accumulation at subG1 phase at 20 uM after 24 hrs; type: functional; in short: as §1

Structure (SMILES): COc1cc2c(c(OC)c1OC)-c1c(cc3c(c1OC)OCO3)C[C@H](C)[C@H](C)C2 (stereo in doubt; form 1) [WUWEIZISU B]
- IC50 (T47D; t47d): 19.2 µM
- IC50 (A549 [1]; a549): 21.1 µM
- IC50 (SNU-638; snu-638): 23.1 µM
- IC50 (HCT-15; hct-15): 14.1 µM
- IC50 (K562; k562): 22 µM

Structure (SMILES): COc1cc2c(c(OC)c1OC)-c1c(cc3c(c1OC)OCO3)C[C@H](C)[C@H](C)C2 (stereo in doubt; form 2) [WUWEIZISU B]
- IC50 (T47D; t47d): > 100 µM
- IC50 (SK-HEP1): > 100 µM
- IC50 (A549 [1]; a549): 87.8 µM
- IC50 (MDA-MB-231): > 100 µM
- IC50 (SNU-638; snu-638): > 100 µM
- IC50 (HCT-15; hct-15): 88.1 µM
- IC50 (K562; k562): 62.6 µM

Structure (SMILES): COc1cccc2c1C(=O)c1c(O)c3c(c(O)c1C2=O)C[C@@](O)(C(=O)CO)C[C@@H]3O[C@H]1C[C@H](N)[C@H](O)[C@H](C)O1 [DOXORUBICIN]
- IC50 (T47D; Homo sapiens, T47D, 72 h): 0.1 µM
- IC50 (SK-HEP1): 0.1 µM
- IC50 (A549 [1]; Homo sapiens, A549, 72 h): 0.1 µM
- IC50 (MDA-MB-231): 0.2 µM
- IC50 (SNU-638; Homo sapiens, SNU-638, 72 h): 0.07 µM
- IC50 (HCT-15; Homo sapiens, HCT-15, 72 h): 0.6 µM

Structure (SMILES): COc1cc2c(c(OC)c1OC)-c1c(cc3c(c1OC)OCO3)C[C@H](C)[C@](C)(O)C2 [GOMISIN A]
- IC50 (T47D; Homo sapiens, T47D, 72 h): > 100 µM
- IC50 (SK-HEP1): > 100 µM
- IC50 (A549 [1]; Homo sapiens, A549, 72 h): 84.1 µM
- IC50 (MDA-MB-231): > 100 µM
- IC50 (SNU-638; Homo sapiens, SNU-638, 72 h): 90.5 µM
- IC50 (HCT-15; Homo sapiens, HCT-15, 72 h): > 100 µM
- IC50 (K562; Homo sapiens, K562, 72 h): > 100 µM

Structure (SMILES): C/C=C(\C)C(=O)O[C@H]1c2cc(OC)c(OC)c(OC)c2-c2c(cc3c(c2OC)OCO3)C[C@H](C)[C@]1(C)O [GOMISIN B]
- IC50 (T47D; Homo sapiens, T47D, 72 h): > 100 µM
- IC50 (SK-HEP1): > 100 µM
- IC50 (A549 [1]; Homo sapiens, A549, 72 h): > 100 µM
- IC50 (MDA-MB-231): > 100 µM
- IC50 (SNU-638; Homo sapiens, SNU-638, 72 h): > 100 µM
- IC50 (HCT-15; Homo sapiens, HCT-15, 72 h): > 100 µM
- IC50 (K562; Homo sapiens, K562, 72 h): > 100 µM

Structure (SMILES): COc1cc2c(c(OC)c1OC)-c1c(cc3c(c1OC)OCO3)C[C@H](C)[C@](C)(O)[C@H]2OC(=O)c1ccccc1 [GOMISIN C]
- IC50 (T47D; Homo sapiens, T47D, 72 h): 51.2 µM
- IC50 (SK-HEP1): 70.4 µM
- IC50 (A549 [1]; Homo sapiens, A549, 72 h): > 100 µM
- IC50 (MDA-MB-231): 56.4 µM
- IC50 (SNU-638; Homo sapiens, SNU-638, 72 h): 44.7 µM
- IC50 (HCT-15; Homo sapiens, HCT-15, 72 h): > 100 µM
- IC50 (K562; Homo sapiens, K562, 72 h): > 100 µM

Structure (SMILES): COc1cc2c(c(OC)c1OC)-c1c(cc(OC)c(OC)c1OC)C[C@H](C)[C@H](C)C2 [SCHISANDRIN A]
- IC50 (T47D; Homo sapiens, T47D, 72 h): 40 µM
- IC50 (SK-HEP1): 42 µM
- IC50 (A549 [1]; Homo sapiens, A549, 72 h): > 100 µM
- IC50 (MDA-MB-231): > 100 µM
- IC50 (SNU-638; Homo sapiens, SNU-638, 72 h): 53.1 µM
- IC50 (HCT-15; Homo sapiens, HCT-15, 72 h): > 100 µM
- IC50 (K562; Homo sapiens, K562, 72 h): > 100 µM

Structure (SMILES): COc1c2c(cc3c1-c1c(cc4c(c1OC)OCO4)C[C@H](C)[C@H](C)C3)OCO2 [SCHISANDRIN C]
- IC50 (T47D; Homo sapiens, T47D, 72 h): > 100 µM
- IC50 (SK-HEP1): > 100 µM
- IC50 (A549 [1]; Homo sapiens, A549, 72 h): > 100 µM
- IC50 (MDA-MB-231): > 100 µM
- IC50 (SNU-638; Homo sapiens, SNU-638, 72 h): > 100 µM
- IC50 (HCT-15; Homo sapiens, HCT-15, 72 h): > 100 µM
- IC50 (K562; Homo sapiens, K562, 72 h): > 100 µM

Structure (SMILES): C/C=C(\C)C(=O)O[C@H]1c2cc(OC)c(OC)c(OC)c2-c2c(cc3c(c2O)OCO3)C[C@H](C)[C@]1(C)O [SCHISANTHERIN C]
- Activity (A549 [2]): 2.5%
- Activity (A549 [3]): inactive
- Activity (A549 [4]): Active
- IC50 (T47D; Homo sapiens, T47D, 72 h): 26.1 µM
- Activity (A549 [5]): 8.2%
- Activity (A549 [6]): 18.8%
- Activity (A549 [7]): Active
- Activity (A549 [8]): 50.4%
- Activity (A549 [9]): 16.2%
- Activity (A549 [10]): 1.1%
- Activity (A549 [11]): 18.1%
- Activity (A549 [12]): 26%
- IC50 (SK-HEP1): 19.9 µM
- Activity (A549 [13]): 10.8%
- Activity (A549 [14]): 65.3%
- IC50 (A549 [1]; Homo sapiens, A549, 72 h): 5.6 µM
- Activity (A549 [15]): inactive
- Activity (A549 [16]): 31.8%
- Activity (A549 [17]): inactive
- Activity (A549 [18]): 15.9%
- Activity (A549 [19]): inactive
- IC50 (MDA-MB-231): 33.5 µM
- Activity (A549 [20]): 1.5%
- IC50 (SNU-638; Homo sapiens, SNU-638, 72 h): 15.3 µM
- Activity (A549 [21]): 18%
- Activity (A549 [22]): 0.6%
- Activity (A549 [23]): 31.6%
- IC50 (HCT-15; Homo sapiens, HCT-15, 72 h): 5.6 µM
- Activity (A549 [24]): 57.9%
- Activity (A549 [25]): 50.1%
- Activity (A549 [26]): 75%
- Activity (A549 [27]): 0.6%
- IC50 (K562; Homo sapiens, K562, 72 h): 11.3 µM

Structure (SMILES): COc1cc2c(c(OC)c1OC)-c1c(cc(OC)c(OC)c1OC)C[C@](C)(O)[C@@H](C)C2 [SCHIZANDRIN]
- IC50 (T47D; Homo sapiens, T47D, 72 h): 19.8 µM
- IC50 (SK-HEP1): 71.3 µM
- IC50 (A549 [1]; Homo sapiens, A549, 72 h): 20.7 µM
- IC50 (MDA-MB-231): 61.5 µM
- IC50 (SNU-638; Homo sapiens, SNU-638, 72 h): 21.1 µM
- IC50 (HCT-15; Homo sapiens, HCT-15, 72 h): 50.2 µM
- IC50 (K562; Homo sapiens, K562, 72 h): 25 µM
